In ChEMBL document CHEMBL5331087, “Targeted AURKA degradation: Towards new therapeutic agents for neuroblastoma” (Eur J Med Chem, 2023):
Calls of active or inactive are those of the source. The rule behind the calls is not given here.

Legend:
[1] = biological target: T1, Protein cereblon/Aurora kinase A (Homo sapiens) (UniProt O14965+Q96SW2); assay: PROTAC activity at AURKA/CRBN in human NGP cells assessed as reduction in AURKA level at 500 nM measured for 48 hrs by Western blot analysis; type: cell-based; set-up: scale not given: the % may be the effect or the level left
Summary of the method: (§1)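 NGP cells were treated with 500 nM compound and harvested at 0, 1, 3, 6, 24, 48 and 72 h. RIPA lysates (35 µg) were run on 10% SDS-PAGE and blotted to nitrocellulose. AURKA and MYCN were probed with vinculin as loading control and quantified by densitometry. Values are percent remaining relative to the DMSO control at each timepoint (n = 3).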

[2] = Antiproliferative activity against human N206 cells assessed as reduction in cell viability incubated for 48 hrs relative to control; type: functional
[3] = biological target: T1, Protein cereblon/Aurora kinase A (Homo sapiens); assay: PROTAC activity at AURKA/CRBN in human NGP cells assessed as AURKA degradation at 10 to 1000 nM measured for 24 hrs by Western blot analysis relative to control; type: cell-based; conditions: dose 10-1000 nM
Summary of the method: (§2)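 NGP cells were seeded at about 2×10^6 per flask, adhered for 48 h, and were then treated for 24 h with DMSO matched. Lysis was in RIPA with protease/phosphatase inhibitors. AURKA was quantified by capillary Simple Western with peak areas normalised to vinculin. Fold change is relative to DMSO (mean ± SD, n = 3).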

[4] = Antiproliferative activity against human NGP cells assessed as reduction in cell viability incubated for 48 hrs relative to control; type: functional
[5] = biological target: T1, Protein cereblon/Aurora kinase A (Homo sapiens); assay: PROTAC activity at AURKA/CRBN in human NGP cells assessed as AURKA degradation at 0.1 to 1000 nM measured for 24 hrs by Western blot analysis relative to control; type: cell-based; conditions: dose 0.1-1000 nM; summary of the method: as §2
[6] = Growth inhibition of patient derived NB067 Neuroblastoma organoid assessed as reduction in viability incubated for […] by CellTiter Glo 3D assay relative to control; type: functional; conditions: Homo sapiens
[7] = biological target: T1, Protein cereblon/Aurora kinase A (Homo sapiens); assay: PROTAC activity at AURKA/CRBN in human NGP cells assessed as AURKA degradation at 10 to 1000 nM measured for 24 hrs in presence of MK-5108 by Western blot analysis; type: cell-based; conditions: dose 10-1000 nM
[8] = Antiproliferative activity against human N206 cells assessed as reduction in cell viability incubated for 48 hrs; type: functional, cell-based
Summary of the method: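 Cells were grown in RPMI 1640 with 10% FCS and 2 mM L-glutamine. Seeding was 4500 cells/well for NGP, IMR-32 and N206, and 2100 cells/well for SK-N-AS, with adherence overnight. Compound was dispensed over a concentration range in triplicate. Confluence was imaged live for 48 h and normalised to the DMSO control. Absolute IC50 came from a four-parameter variable-slope fit (n = 4).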

[9] = biological target: T1, Protein cereblon/Aurora kinase A (Homo sapiens); assay: PROTAC activity at AURKA/CRBN in human NGP cells assessed as AURKA degradation measured for 24 hrs by Western blot analysis; type: cell-based; conditions: dose 10-1000 nM
[10] = Growth inhibition of patient derived 000GKX Neuroblastoma organoid assessed as reduction in viability […] by CellTiter Glo 3D assay; type: functional, tissue-based, Homo sapiens
Summary of the method: (§3)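 Patient-derived organoids were dissociated to single cells with Accutase and seeded in NB organoid medium at 5000 (000GKX), 20000 (NB059), 5000 (NB067) or 3000 (NB139) cells/well. Compound was added after 24 h over a concentration range in triplicate, with DMSO matched. Incubation was 120 h at 37 °C and 5% CO2. Viability was read by CellTiter-Glo 3D, and absolute IC50 derived (n = 1).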

[11] = Growth inhibition of patient derived NB059 Neuroblastoma organoid assessed as reduction in viability incubated for 48 hrs by CellTiter Glo 3D assay; type: functional, tissue-based, Homo sapiens; conditions: in the assay text read “120 hrs” for “48 hrs”; summary of the method: as §3
[12] = biological target: T1, Protein cereblon/Aurora kinase A (Homo sapiens); assay: PROTAC activity at AURKA/CRBN in human NGP cells assessed as reduction in AURKA level at 500 nM measured for 1 hr by Western blot analysis; type: cell-based; set-up: scale not given: the % may be the effect or the level left; summary of the method: as §1

T1 sequence (O14965 whole entry, looked up): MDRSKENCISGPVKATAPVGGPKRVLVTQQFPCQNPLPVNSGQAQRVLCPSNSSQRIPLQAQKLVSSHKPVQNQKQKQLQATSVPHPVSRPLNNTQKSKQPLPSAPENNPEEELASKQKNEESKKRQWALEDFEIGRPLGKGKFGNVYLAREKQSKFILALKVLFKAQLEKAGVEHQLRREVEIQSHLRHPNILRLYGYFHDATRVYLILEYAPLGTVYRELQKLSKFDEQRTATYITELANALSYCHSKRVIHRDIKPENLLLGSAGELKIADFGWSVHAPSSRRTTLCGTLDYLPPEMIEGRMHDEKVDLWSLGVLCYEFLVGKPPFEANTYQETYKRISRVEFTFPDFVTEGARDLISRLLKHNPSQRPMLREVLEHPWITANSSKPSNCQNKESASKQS
T1 sequence (Q96SW2 whole entry, looked up): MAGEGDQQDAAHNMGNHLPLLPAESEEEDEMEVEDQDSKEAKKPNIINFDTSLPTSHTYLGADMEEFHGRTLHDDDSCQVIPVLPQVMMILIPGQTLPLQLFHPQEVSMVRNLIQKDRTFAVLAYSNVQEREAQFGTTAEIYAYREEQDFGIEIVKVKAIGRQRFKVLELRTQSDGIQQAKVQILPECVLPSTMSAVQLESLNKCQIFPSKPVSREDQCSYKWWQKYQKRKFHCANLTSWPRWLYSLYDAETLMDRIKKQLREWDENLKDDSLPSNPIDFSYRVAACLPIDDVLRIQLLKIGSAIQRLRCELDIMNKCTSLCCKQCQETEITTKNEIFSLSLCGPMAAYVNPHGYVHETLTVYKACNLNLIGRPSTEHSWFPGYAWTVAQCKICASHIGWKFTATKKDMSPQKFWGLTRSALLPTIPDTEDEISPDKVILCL

Activity [1]: 100% | Emax [3]: 85% | Emax [5]: 89% | Activity [7]: inactive | Activity [9]: Active | Activity [12]: 7%
SMILES: O=C1CCC(N2C(=O)c3cccc(OCCOCCOCCOCCNC(=O)[C@]4(Cc5cccc(Nc6nccs6)n5)CC[C@@H](Oc5cccc(Cl)c5F)CC4)c3C2=O)C(=O)N1 (some centres not stated)
Emax [2]: 53.5% | Emax [4]: 27.8% | Emax [6]: 15.5% | IC50 [8]: Not Active | IC50 [10]: Not Active | IC50 [11]: Not Active
